FLuc inh counter = firefly luciferase enzyme inhibitors, primary screen, artefact control for luciferase-based inhibitor screens, biochemical, luminescence, ATPLite; Luciferin 4-monooxygenase (Photinus pyralis), P08659; 10 min; inhibition, % at 10 µM; 1.5% of 200,000 active; AID 1006, 2008;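 active = inhibition above about 50% when tested at 10 µM, limit read from the data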
Target sequence (P08659 whole entry, looked up): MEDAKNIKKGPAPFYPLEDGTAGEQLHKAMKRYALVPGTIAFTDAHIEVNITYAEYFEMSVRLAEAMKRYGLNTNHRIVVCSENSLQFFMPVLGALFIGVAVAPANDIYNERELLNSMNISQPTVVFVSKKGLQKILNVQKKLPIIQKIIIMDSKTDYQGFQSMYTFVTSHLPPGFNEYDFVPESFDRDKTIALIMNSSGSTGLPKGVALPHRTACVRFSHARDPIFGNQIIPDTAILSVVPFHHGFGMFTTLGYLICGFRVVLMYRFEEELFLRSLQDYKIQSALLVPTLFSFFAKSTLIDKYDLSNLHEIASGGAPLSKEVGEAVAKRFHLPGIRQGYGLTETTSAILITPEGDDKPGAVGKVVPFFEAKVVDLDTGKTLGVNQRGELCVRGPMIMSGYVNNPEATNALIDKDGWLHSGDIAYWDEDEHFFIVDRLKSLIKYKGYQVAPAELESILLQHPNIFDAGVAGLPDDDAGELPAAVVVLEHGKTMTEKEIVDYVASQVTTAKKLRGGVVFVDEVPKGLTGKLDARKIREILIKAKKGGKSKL
HSP90 refold inh = HSP90 inhibitors, primary screen, cell lysate, luminescence | Heat shock protein HSP 90 (rabbit reticulocyte lysate; luciferase refolding) | Rabbit reticulocyte lysate, luciferase refolding luminescence, 3 h | inhibition, % at 5.6 µM | 0.91% of 290,000 active | AID 1789, 2009;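 active = inhibition above the screen-wide mean plus 3 SD, computed separately per campaign, cut at about 16% in these data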;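 also: inhibitors lower the luminescence because luciferase stays unfolded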
PPC-1+TRAIL kill = compounds killing PPC-1 cancer cells with TRAIL present, primary screen, TRAIL potentiator project, ATPLite luminescence, uHTS; PPC-1 cells + TRAIL, ATPLite viability luminescence; cell killing (% activity), % at 4 µM or 5 µM; 0.41% of 220,000 active;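 active = cell killing above 50% in the first pass at 4 µM, then a duplicate retest at 5 µM averaging 50% or more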
FLuc stim CS = FLuc activators, initial screening, artefact control for FLuc-dependent activation tests, biochemical, ATPlite luminescence | 200,000 tested, under 10 active | activation factor at 10 µM | ATPlite luciferase biochemical, 10 min; 0 = ATP-free wells, 1 = DMSO control;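 active = luciferase activation factor, scaled between plate controls, of at least 2 with compound at 10 µM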
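Material: Luciferase/luciferin reagent mix; Doses: test compounds dosed from 2 mM stocks in 100% DMSO; Schedule: 10 min incubation after luciferase reagent addition, room temperature; Measured by: luminescence from luciferase reaction; Read-out: luminescence gain marking luciferase activators.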
TRAIL sens C8 = viability loss with TRAIL in NB7+C8 cells, primary screen, TRAIL sensitizer project, cell-based, ATPlite luminescence | inhibition (viability loss, TRAIL sensitization), % at 10 µM | 1% of 360,000 active;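 active = compounds causing at least 50% loss of cell viability in the single-dose screen, relative to plate controls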
Each line names hits and unclear results; the compound was inactive in the other large screens. Compounds with a hit are over-represented: about 2% of the library has one in this group of screens.

CCC(COC)Oc1cc(NCc2ccccc2)c2ncn(C(C)C)c2c1 (stereo not drawn)	TRAIL sens C8 57.8 (no result: FLuc inh counter, HSP90 refold inh, PPC-1+TRAIL kill, FLuc stim CS)
O=C(Nc1cccc2cccnc12)c1ccc2sc([C@@H]3O[C@H](CO)[C@H](O)[C@H](O)[C@H]3O)nc2c1	none (no result: FLuc inh counter, HSP90 refold inh, PPC-1+TRAIL kill, FLuc stim CS)
COc1ccc(/C=C2\CC/C(=C\c3ccc(OC)c(OC)c3)C2=O)cc1OC	FLuc inh counter 66, TRAIL sens C8 64
CC(C)n1cnc2c(NCc3ccccc3)cc(N[C@H](C)CO)cc21	TRAIL sens C8 59.6 (no result: FLuc inh counter, HSP90 refold inh, PPC-1+TRAIL kill, FLuc stim CS)
Cc1c(C(=O)NCC2CCCO2)cccc1[N+](=O)[O-] (stereo not drawn)	none
Cc1ccc(-c2nc3ccccn3c2C=O)cc1	FLuc inh counter 50
COc1ccc(OC(=O)N2C/C(=C/c3ccccc3)C(=O)/C(=C\c3ccccc3)C2)cc1	TRAIL sens C8 52 (no result: FLuc inh counter, HSP90 refold inh, PPC-1+TRAIL kill, FLuc stim CS)
COc1ccc(C(=O)N/N=C/c2cccc3cccnc23)cc1	FLuc inh counter 59
N#Cc1ccccc1NC(=O)c1ccc2c(Cl)c3c(nc2c1)CCCC3	FLuc inh counter 50
Cc1cccc(/C(N)=N/OC(=O)c2cccs2)c1	FLuc inh counter 90
COc1ccccc1N1CCN(C(=O)CCNS(=O)(=O)c2ccc3c(c2)CCC(=O)N3)CC1	HSP90 refold inh 16
COc1ccc(C=C2C=C(C(C)(C)C)C(=O)C(C(C)(C)C)=C2)cc1OC	TRAIL sens C8 87 (no result: FLuc inh counter, PPC-1+TRAIL kill, FLuc stim CS)
CN(C)S(=O)(=O)c1ccc(-c2csc(N/N=C/c3ccco3)n2)cc1	TRAIL sens C8 72 (no result: FLuc inh counter, FLuc stim CS)
Cc1c(-c2ccc(Br)cc2)nc2ccccn12	none
COc1ccc(CNC(=O)N2CCN(C(=O)c3ccccc3)CC2)cc1	none (no result: FLuc inh counter, HSP90 refold inh, PPC-1+TRAIL kill, FLuc stim CS)
N#Cc1cc2c(nc1SCC(=O)Nc1sc3c(c1C#N)CCC3)CCC2	none
O=C(O)c1ccc(NC2=C(Cl)C(=O)c3ccccc3C2=O)cc1	none (no result: FLuc inh counter, FLuc stim CS)
CCCN(C(=O)C1=COCCO1)c1c(N)n(Cc2ccccc2)c(=O)[nH]c1=O	none (no result: FLuc inh counter, HSP90 refold inh, PPC-1+TRAIL kill, FLuc stim CS)
C=C(C)c1nc(Oc2ccccc2)nc(Oc2ccccc2)n1	TRAIL sens C8 55 (no result: FLuc inh counter, HSP90 refold inh, PPC-1+TRAIL kill, FLuc stim CS)
Cc1cc(NCCCn2ccnc2)n2ncc(-c3ccc(Cl)cc3)c2n1	TRAIL sens C8 54
Oc1ccc(-c2cnc(-c3ccc(O)cc3)nc2)cc1	TRAIL sens C8 80.3 (no result: FLuc inh counter, PPC-1+TRAIL kill, FLuc stim CS)
CN1CCN(CC(O)COc2ccc(OCC(O)CN3CCN(C)CC3)cc2)CC1 (stereo not drawn)	none
N#Cc1cc2cc3c(cc2nc1SCC(=O)N1CCCC1)OCCO3	none (no result: FLuc inh counter, PPC-1+TRAIL kill, FLuc stim CS)
COC(=O)[C@]12CCCCC=C1N(Cc1ccc(Cl)cc1Cl)C(=O)[C@H](CC(=O)N1CCOCC1)C2	none (no result: FLuc inh counter, HSP90 refold inh, PPC-1+TRAIL kill, FLuc stim CS)
Cc1ccc(/C=N/c2sc3c(c2C#N)CCCCC3)o1	FLuc inh counter 92
COc1ccc(-c2cc(C#N)nc(Oc3ccc(Cl)cc3)n2)cc1	none
N#Cc1c(/N=C/c2cc3ccccc3s2)sc2c1CCC2	none
Cn1c(=O)[nH]c(=O)c2c1nc([N+](=O)[O-])n2Cc1ccccc1	TRAIL sens C8 85 (no result: FLuc inh counter, FLuc stim CS)
CCOC(=O)N1CCC(Nc2c(-c3ccc(C)c(C)c3)c(=O)c2=O)CC1	TRAIL sens C8 58
Cn1c2ccccc2c(=O)c2c(=O)n(Cc3ccccc3)c(-c3ccc(F)cc3)nc21	none (no result: FLuc inh counter, FLuc stim CS)
COc1cc(NC(=O)CN(C)S(=O)(=O)c2ccc3c(c2)CC(C)N3C(C)=O)cc(OC)c1OC (stereo not drawn)	none (no result: FLuc inh counter, PPC-1+TRAIL kill, FLuc stim CS)
CCC(CO)NCc1ccc(OCC(=O)Nc2cccc(C(F)(F)F)c2)c(OC)c1 (stereo not drawn)	PPC-1+TRAIL kill 51.9
Cc1ccc(NC(=O)c2cccc3ccccc23)cc1	none (no result: FLuc inh counter, PPC-1+TRAIL kill, FLuc stim CS)
O=C(O)CCC(=O)N1CCN(c2ncccn2)CC1	none (no result: FLuc inh counter, FLuc stim CS)
CCC(C)(C)C(=O)Nc1ncc(S(=O)(=O)c2ccc([N+](=O)[O-])cc2)s1	none
CCc1cccc(CC)c1NC(=O)COC(=O)C1(C)CC1(Cl)Cl (stereo not drawn)	none
Cc1cc(C)c2sc(N(CCCN(C)C)C(=O)c3ccc(S(=O)(=O)N(C)C4CCCCC4)cc3)nc2c1	TRAIL sens C8 76 (no result: FLuc inh counter, HSP90 refold inh, PPC-1+TRAIL kill, FLuc stim CS)
Cc1cc(NCCCN2CCOCC2)n2ncc(-c3ccc(Cl)cc3)c2n1	none
Cc1cc(NC(=O)COC(=O)c2cccc(OCc3ccccc3)c2)no1	none
COc1ccc(NC(=O)CCl)cn1	none (no result: FLuc inh counter, FLuc stim CS, TRAIL sens C8)
CC(NC(=O)c1csc2ccccc12)C1CCCO1 (stereo not drawn)	none

High-throughput results: PubChem, several laboratories
